Screens deposited in PubChem BioAssay by The Scripps Research Institute Molecular Screening Center.
Only some compounds are listed: those with a hit (about 2.3% of all), similar ones and a draw of the others.
ADAM17 inh – inhibitors of human ADAM17; recombinant ADAM17, EDANS/DABCYL FRET peptide cleavage; P78536; inhibition, % at 6.95 µM; 0.83% of 370,000 active; AID 720648;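 active = inhibition above the mean of compounds lying between control limits plus 3 SD, set per campaign, cut at about 8.5% in these data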;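 note: 0% = DMSO-only wells as the low control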
ADAM10 inh – ADAM10 inhibition, QFRET primary screen | 0.62% of 370,000 active | AID 720582 | recombinant ADAM10, EDANS/DABCYL FRET peptide cleavage, 3 h | O14672 | inhibition, % at 7 µM;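 active = inhibition above a per-campaign cutoff equal to the mean of compounds falling between control-based bounds plus 3 SD, cut at about 20% in these data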;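 note: 0% = DMSO wells while the 100% control is not disclosed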
TbMetRS inhib – blocks T. brucei methionyl-tRNA synthetase activity; inhibition, % at 11.9 µM; purified T. brucei MetRS, ATP depletion, Kinase-Glo luminescence; AID 624268; 0.4% of 360,000 active;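 active = inhibition above a per-plate cutoff of the control wells' mean inhibition plus 3 SD, cut at about 5.5% in these data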;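 note: 0% = DMSO wells median and 100% = median of wells with control inhibitor compound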
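Material: T. brucei methionyl-tRNA synthetase, purified; reagent: substrates ATP, L-methionine and bulk Escherichia coli tRNA; dosing: 11.9 µM single point; timing: 15 min plus 2 h at 25 °C; detection: luminescence of leftover ATP; evaluation: % inhibition; control set: DMSO-only wells as low control; replicates: singlicate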
PLC-gamma1 inh – inhibitors of human phospholipase C gamma1 | P19174 | AID 720700 | purified PLC-gamma1, fluorogenic substrate, fluorescence | inhibition, % at 12.2 µM | 0.84% of 370,000 active; in the data active = inhibition above about 9.5%
PLCb3 inh – blocks human PLC-beta3 enzyme activity | Purified PLC-beta3, fluorogenic substrate, fluorescence | Q01970 | 0.18% of 370,000 active | inhibition, % at 12.2 µM;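 note: 0% = median of compound wells on plate and 100% = full blocker control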
PLCgamma1 ctr – PLC-gamma1 inhibition, counter-screen for PLC-beta3 hits; shares compounds with PLC-gamma1 inh; purified PLC-gamma1, fluorogenic substrate, fluorescence; inhibition, % at 12.3 µM; 3.1% of 3,300 active; AID 743258; in the data active = inhibition above about 9.5%
PLCbeta3 conf – confirmation of human PLC-beta3 inhibitors; shares compounds with PLC-gamma1 inh; purified PLC-beta3, fluorogenic substrate fluorescence; inhibition, % at 12.3 µM; 1% of 3,300 active
Numbers without * were called inactive. Cut-off read from the data, not from the text of the source, unless noted: active = inhibition above about 11%; inactive = the rest.

How did COC(=O)C[C@H]1C=C[C@@H](C(C(=O)OC)C(=O)OC)CN1C(C)=O do in these assays?
ADAM17 inh: -2; ADAM10 inh: -10; TbMetRS inhib: -1; PLC-gamma1 inh: 31*; PLCb3 inh: 0; PLCgamma1 ctr: 6; PLCbeta3 conf: 1

Results for COc1ccc(C(=O)Nc2ccc(C)c(S(=O)(=O)N3CCCCCC3)c2)cc1 ?
ADAM17 inh: 4; ADAM10 inh: 12; TbMetRS inhib: -1; PLC-gamma1 inh: 11*; PLCb3 inh: 5; PLCgamma1 ctr: 5; PLCbeta3 conf: 6

How did CSc1ccc(CN(C)C(=O)c2ccc(S(=O)(=O)Nc3c(C)n(C)n(-c4ccccc4)c3=O)cc2)cc1 do in these assays?
ADAM17 inh: -1; ADAM10 inh: -11; TbMetRS inhib: 0; PLC-gamma1 inh: 0; PLCb3 inh: -7

How did CCCC(O)(c1ccccc1)C(CN1CCOCC1)c1ccccc1 (stereo unspecified) do in these assays?
ADAM17 inh: -1; ADAM10 inh: -3; TbMetRS inhib: 0; PLC-gamma1 inh: 2; PLCb3 inh: 0

What do the screens show for `CCn1c(O)c(N=NC(=O)c2ccc(CSc3nncn3C)cc2)c2ccccc21`?
ADAM17 inh: 7; ADAM10 inh: 7; TbMetRS inhib: 0; PLC-gamma1 inh: 11*; PLCb3 inh: 9; PLCgamma1 ctr: -2; PLCbeta3 conf: 1

How did NS(=O)(=O)c1cccc(NC(=O)COC(=O)CCSc2ccccc2)c1 do in these assays?
ADAM17 inh: -2; ADAM10 inh: 0; TbMetRS inhib: -1; PLC-gamma1 inh: 1; PLCb3 inh: 2

What do the screens show for `Cc1cc(C)nc(SCCn2c(N3CCCCC3)nc3c2c(=O)n(C)c(=O)n3C)n1`?
ADAM17 inh: -3; ADAM10 inh: -2; TbMetRS inhib: 0; PLC-gamma1 inh: 9.6*; PLCb3 inh: 8; PLCgamma1 ctr: -3; PLCbeta3 conf: -1

Results for CCOC(COC(=O)c1ccccc1C(=O)O)c1ccccc1 (stereo unspecified) ?
ADAM17 inh: -3; ADAM10 inh: -12; TbMetRS inhib: 0; PLC-gamma1 inh: 2; PLCb3 inh: -2

What do the screens show for `CCOc1cc(/C=N/Nc2cccc(C(=O)O)c2)ccc1OC(=O)c1ccccc1`?
ADAM17 inh: 0; ADAM10 inh: 3; TbMetRS inhib: 0; PLC-gamma1 inh: 0; PLCb3 inh: -4

Results for COCCNC(=O)c1onc(CSc2ccccn2)c1C(=O)NCCOC ?
ADAM17 inh: 1; ADAM10 inh: 0; TbMetRS inhib: 0; PLC-gamma1 inh: -1; PLCb3 inh: 2

Results for O=C1C(Cl)=C(Nc2cccc(O)c2)C(=O)N1Cc1ccccc1 ?
ADAM17 inh: 1; ADAM10 inh: 3; TbMetRS inhib: 1; PLC-gamma1 inh: -2; PLCb3 inh: -1

Results for O=C(NC1=NCCS1)c1cccc(S(=O)(=O)N2CCOCC2)c1 ?
ADAM17 inh: 2; ADAM10 inh: 1; TbMetRS inhib: -1; PLC-gamma1 inh: 2; PLCb3 inh: 0

Results for Cc1cccc(OCC(=O)OCC(=O)N(CC(C)C)c2c(N)n(Cc3ccccc3)c(=O)[nH]c2=O)c1C ?
ADAM17 inh: 5; ADAM10 inh: 4; TbMetRS inhib: 0; PLC-gamma1 inh: 14*; PLCb3 inh: 10; PLCgamma1 ctr: -5; PLCbeta3 conf: -1

Results for O=C(Cc1ccccc1)Nc1nc2ccccc2s1 ?
ADAM17 inh: 3; ADAM10 inh: 4; TbMetRS inhib: -1; PLC-gamma1 inh: -2; PLCb3 inh: -4

Results for COc1ccc(-n2c(N)c(Br)c(=O)[nH]c2=O)cc1 ?
ADAM17 inh: 3; ADAM10 inh: 2; TbMetRS inhib: -2; PLC-gamma1 inh: 11*; PLCb3 inh: -75; PLCgamma1 ctr: -5; PLCbeta3 conf: -5

How did Cc1cc(=O)[nH]c(SCC(=O)Nc2ccc(C)c(S(=O)(=O)N3CCCCC3)c2)n1 do in these assays?
ADAM17 inh: 2; ADAM10 inh: 4; TbMetRS inhib: 0; PLC-gamma1 inh: 12*; PLCb3 inh: -2; PLCgamma1 ctr: -3; PLCbeta3 conf: -1

What do the screens show for `NS(=O)(=O)c1cccc(NC(=O)COC(=O)/C(=C/c2cccs2)c2cccs2)c1`?
ADAM17 inh: 6; ADAM10 inh: 4; TbMetRS inhib: 2; PLC-gamma1 inh: 2; PLCb3 inh: 1

How did Cc1ccc2c(CN3CCN(c4ccccc4)CC3)cc(=O)oc2c1 do in these assays?
ADAM17 inh: -1; ADAM10 inh: 4; TbMetRS inhib: 0; PLC-gamma1 inh: -1; PLCb3 inh: -1

Results for O=C(CCC(=O)OCc1ccc([N+](=O)[O-])cc1)Nc1ccc(F)cc1 ?
ADAM17 inh: 3; ADAM10 inh: 2; TbMetRS inhib: 0; PLC-gamma1 inh: 10*; PLCb3 inh: 10; PLCgamma1 ctr: -2; PLCbeta3 conf: 1

Results for O=C(Nc1ccccc1)c1cc([N+](=O)[O-])ccc1Cl ?
ADAM17 inh: -3; ADAM10 inh: 2; TbMetRS inhib: -1; PLC-gamma1 inh: -1; PLCb3 inh: 1

How did N#CC1(NC(=O)CSc2nc3ccccc3s2)CCCCC1 do in these assays?
ADAM17 inh: 5; ADAM10 inh: 6; TbMetRS inhib: 0; PLC-gamma1 inh: 12*; PLCb3 inh: 4; PLCgamma1 ctr: -2; PLCbeta3 conf: 5

What do the screens show for `CC1=NN(c2ccccc2)C(=O)C1`?
ADAM17 inh: 1; ADAM10 inh: 8; TbMetRS inhib: 2; PLC-gamma1 inh: 24*; PLCb3 inh: 10; PLCgamma1 ctr: 7; PLCbeta3 conf: 8

How did Cc1cccc(C(=O)NC(=S)N2CCN(C)CC2)c1 do in these assays?
ADAM17 inh: -3; ADAM10 inh: -5; TbMetRS inhib: 0; PLC-gamma1 inh: -2; PLCb3 inh: 0

Results for Cc1ccccc1NC(=O)C1CC(=O)N(c2ccccc2F)C1 (stereo unspecified) ?
ADAM17 inh: 6; ADAM10 inh: 6; TbMetRS inhib: -1; PLC-gamma1 inh: 3; PLCb3 inh: 11*; PLCgamma1 ctr: -2; PLCbeta3 conf: -1

Results for O=C(c1ccccc1)N1CCN(C(=O)c2ccc(OC(F)(F)F)cc2)CC1 ?
ADAM17 inh: 4; ADAM10 inh: 11; TbMetRS inhib: 0; PLC-gamma1 inh: 3; PLCb3 inh: 12*; PLCgamma1 ctr: -5; PLCbeta3 conf: -1

What do the screens show for `CC(C)Cn1c(SCC(=O)N2CCCc3ccccc32)nc2ccccc2c1=O`?
ADAM17 inh: 4; ADAM10 inh: 11; PLC-gamma1 inh: 11*; PLCb3 inh: -1; PLCgamma1 ctr: 1; PLCbeta3 conf: 1
